Reference: paper PMC3062473 (ChemMedChem, 2010)

Key:
caspase 1 = molecular target: T1, caspase 1 (Homo sapiens, UniProt P29466); assay: Reaction Biology caspase panel; assay type: biochemical; details: read-out: Caspase 1 IC50; (Z-LEHD)2-R110 substrate; three separate experiments
T1 sequence (P29466 120-297 limits assumed): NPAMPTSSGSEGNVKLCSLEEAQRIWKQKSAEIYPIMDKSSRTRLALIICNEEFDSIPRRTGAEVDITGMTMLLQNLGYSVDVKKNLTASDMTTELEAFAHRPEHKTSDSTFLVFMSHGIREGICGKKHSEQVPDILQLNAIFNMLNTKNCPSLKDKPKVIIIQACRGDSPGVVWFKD
T1 sequence (P29466 317-404 limits assumed): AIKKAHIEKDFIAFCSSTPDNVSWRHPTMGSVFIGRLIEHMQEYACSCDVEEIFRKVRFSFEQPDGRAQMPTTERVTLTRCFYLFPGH

Caspase 5 = molecular target: T2, Caspase 5 (Homo sapiens, UniProt P51878); assay: Reaction Biology caspase panel; assay type: biochemical; details: read-out: Caspase 5 IC50; (Z-LEHD)2-R110 substrate; three separate experiments
T2 sequence (P51878 137-327 limits assumed): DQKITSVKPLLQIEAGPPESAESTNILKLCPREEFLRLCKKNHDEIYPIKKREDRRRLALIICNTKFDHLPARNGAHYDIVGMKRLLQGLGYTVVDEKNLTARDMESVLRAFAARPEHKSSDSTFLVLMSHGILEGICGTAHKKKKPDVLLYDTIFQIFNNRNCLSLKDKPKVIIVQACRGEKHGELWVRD
T2 sequence (P51878 347-434 limits assumed): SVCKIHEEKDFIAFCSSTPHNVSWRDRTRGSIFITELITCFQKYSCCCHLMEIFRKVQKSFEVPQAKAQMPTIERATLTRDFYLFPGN

Caspase 6 [1] = molecular target: T3, Caspase 6 (Homo sapiens, UniProt P55212); assay: Reaction Biology caspase panel; assay type: biochemical; details: read-out: Caspase 6 IC50; (Z-DEVD)2-R110 substrate; three separate experiments
T3 sequence (P55212 24-179 limits assumed): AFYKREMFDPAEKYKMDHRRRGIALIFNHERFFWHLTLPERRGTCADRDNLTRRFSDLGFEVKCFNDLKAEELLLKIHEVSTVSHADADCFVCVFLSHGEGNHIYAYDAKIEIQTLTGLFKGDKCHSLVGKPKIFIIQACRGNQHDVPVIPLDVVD
T3 sequence (P55212 194-293 limits assumed): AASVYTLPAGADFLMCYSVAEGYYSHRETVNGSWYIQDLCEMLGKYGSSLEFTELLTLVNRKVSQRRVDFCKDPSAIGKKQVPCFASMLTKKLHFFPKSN

Caspase 8 = Caspase 8 (Homo sapiens, UniProt Q14790); assay: Reaction Biology caspase panel; assay type: biochemical; details: read-out: Caspase 8 IC50; (Z-LEHD)2-R110 substrate; three separate experiments
Caspase 8, sequence (Q14790 217-374 limits assumed): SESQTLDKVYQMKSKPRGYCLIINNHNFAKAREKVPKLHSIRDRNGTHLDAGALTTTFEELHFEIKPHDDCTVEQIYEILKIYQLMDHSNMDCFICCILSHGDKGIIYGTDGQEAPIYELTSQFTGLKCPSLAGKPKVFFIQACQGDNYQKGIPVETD
Caspase 8, sequence (Q14790 385-479 limits assumed): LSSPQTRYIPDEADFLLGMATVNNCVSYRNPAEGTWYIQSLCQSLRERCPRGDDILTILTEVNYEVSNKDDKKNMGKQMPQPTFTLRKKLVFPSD

Caspase 9 [2] = molecular target: T4, Caspase 9 (Homo sapiens, UniProt P55211); assay: Reaction Biology caspase panel; assay type: biochemical; details: read-out: Caspase 9 IC50; (Z-LEHD)2-R110 substrate; three separate experiments
T4 sequence (P55211 1-315 limits assumed): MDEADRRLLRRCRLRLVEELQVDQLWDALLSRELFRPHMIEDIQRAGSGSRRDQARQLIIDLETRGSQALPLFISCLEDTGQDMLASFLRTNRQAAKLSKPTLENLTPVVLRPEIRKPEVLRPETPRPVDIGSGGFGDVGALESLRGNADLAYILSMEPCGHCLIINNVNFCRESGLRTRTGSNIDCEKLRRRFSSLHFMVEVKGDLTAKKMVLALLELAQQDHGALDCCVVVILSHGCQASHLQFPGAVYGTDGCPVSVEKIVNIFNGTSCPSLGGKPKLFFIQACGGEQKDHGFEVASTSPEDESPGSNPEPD
T4 sequence (P55211 331-416 limits assumed): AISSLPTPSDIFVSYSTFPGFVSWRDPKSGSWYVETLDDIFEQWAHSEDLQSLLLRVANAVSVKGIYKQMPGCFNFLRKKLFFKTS

Caspase 14 = molecular target: T5, Caspase 14 (Homo sapiens, UniProt P31944); assay: Reaction Biology caspase panel; assay type: biochemical; details: read-out: Caspase 14 IC50; (Z-LEHD)2-R110 substrate; three separate experiments
T5 sequence (P31944 6-146 limits assumed): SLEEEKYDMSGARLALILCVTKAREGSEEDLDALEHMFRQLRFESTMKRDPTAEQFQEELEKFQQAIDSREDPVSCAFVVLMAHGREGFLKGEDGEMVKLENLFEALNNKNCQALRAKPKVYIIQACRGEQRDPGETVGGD
T5 sequence (P31944 153-242 limits assumed): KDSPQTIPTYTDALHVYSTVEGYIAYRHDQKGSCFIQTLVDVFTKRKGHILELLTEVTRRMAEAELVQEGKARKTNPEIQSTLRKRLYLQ

[3] = Plasma protein binding, equilibrium dialysis in 100% plasma; assay type: in vitro ADME, human; details: human plasma, 100% plasma, equilibrium dialysis
Microsomal stability = assay type: in vitro ADME, human; details: human, liver microsomes
In short: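 Human microsomal stability, profiled by a contract lab alongside internal control compounds. Includes minus-NADPH and minus-compound control incubations.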

Caspase 4 = molecular target: T6, Caspase 4 (Homo sapiens, UniProt P49662); details: read-out: Ki caspase 4; cited from earlier work
T6 sequence (P49662 81-270 limits assumed): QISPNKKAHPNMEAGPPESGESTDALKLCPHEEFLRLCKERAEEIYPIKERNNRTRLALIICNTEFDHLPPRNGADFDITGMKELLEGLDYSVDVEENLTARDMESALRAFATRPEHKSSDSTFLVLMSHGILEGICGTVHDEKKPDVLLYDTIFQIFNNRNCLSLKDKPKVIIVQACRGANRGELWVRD
T6 sequence (P49662 290-377 limits assumed): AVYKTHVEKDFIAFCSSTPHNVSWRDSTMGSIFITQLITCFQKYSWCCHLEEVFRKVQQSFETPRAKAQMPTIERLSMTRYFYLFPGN

Caspase 6 [4] = molecular target: T3, Caspase 6; details: read-out: Ki caspase 6; cited from earlier work
Caspase 9 [5] = molecular target: T4, Caspase 9; details: read-out: Ki caspase 9; cited from earlier work
Caspase 7 = molecular target: T7, Caspase 7 (Homo sapiens, UniProt P55210); details: cited from earlier work
T7 sequence (P55210 24-198 limits assumed): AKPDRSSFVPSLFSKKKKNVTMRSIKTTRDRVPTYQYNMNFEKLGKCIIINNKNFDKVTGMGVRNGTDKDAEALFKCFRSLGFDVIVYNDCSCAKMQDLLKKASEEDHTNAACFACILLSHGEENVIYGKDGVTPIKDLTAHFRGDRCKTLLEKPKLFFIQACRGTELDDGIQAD
T7 sequence (P55210 207-303 limits assumed): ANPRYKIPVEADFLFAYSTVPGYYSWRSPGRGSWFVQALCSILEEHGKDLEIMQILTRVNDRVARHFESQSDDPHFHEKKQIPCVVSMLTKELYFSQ

granzyme B = details: cited from earlier work

IC50 (caspase 1): 0.204 nM
IC50 (Caspase 5): 10.6 nM
IC50 (Caspase 6 [1]): > 10000 nM
IC50 (Caspase 8): 3.3 nM
IC50 (Caspase 9 [2]): 5.07 nM
IC50 (Caspase 14): 58.5 nM
Protein Binding fraction unbound [3]: 0.420
Microsomal Stability CLint (Microsomal stability): 6.72 μL/min/mg protein
Microsomal Stability t1/2 (Microsomal stability): 3.43 h
SMILES: CC(C)(C)[C@H](NC(=O)c1ccc(N)c(Cl)c1)C(=O)N1CCC[C@H]1C(=O)N[C@H](C=O)CC(=O)O [Compound 2b, reference compound]
Ki (Caspase 4): < 1 nM
Ki (Caspase 6 [4]): 560 nM
Ki (Caspase 9 [5]): 1030 nM
activity against caspase 7 (Caspase 7): little activity
activity against granzyme B (granzyme B): little activity
